Assay outcomes as filed in PubChem.
NadD inh: inhibitors of S. aureus NadD, primary screen, biochemical, colorimetric, uHTS; purified NadD enzyme, colorimetric absorbance read-out; inhibition, % at 20 µM; 360,000 compounds, 0.78% hits; AID 602399, 2012; in the data active = inhibition above about 26%
IMP-1 inh-1: IMP-1 metallo-beta-lactamase inhibitors, primary screen, biochemical, epi-absorbance readout, Pseudomonas aeruginosa enzyme; purified IMP-1, nitrocefin hydrolysis, epi-absorbance fluorescence; inhibition, % at 5.6 µM; 290,000 compounds, 0.45% hits; AID 1556, 2009;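 active = inhibition above the mean plus 3 SD of all compounds in the same screening run, cut at about 4.5% in these data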
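System: purified IMP-1 / Input: IMP-1 dispensed at 0.2 nM / Medium: 50 mM HEPES pH 7.1, 50 µM ZnSO4, 0.05% Brij 35 / Timing: 15 min enzyme–compound preincubation, then 25 min nitrocefin reaction, 25 °C / Technique: plate fluorescence quenching by hydrolysis product, ex 480/em 530 nm / Repeats: singlicate testing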
VIM-2 inhibitor: VIM-2 metallo-beta-lactamase inhibitors, primary screen, biochemical, epi-absorbance readout, Pseudomonas aeruginosa enzyme; purified VIM-2, nitrocefin hydrolysis, epi-absorbance fluorescence; inhibition, % at 5.6 µM; 290,000 compounds, 0.89% hits; AID 1527, 2009;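 active = inhibition above the mean of all tested compounds plus 3 SD, cutoff set per screening run, cut at about 7.5% in these data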;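 also: red hydrolysis product quenches plate fluorescence so inhibitors raise well fluorescence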
HCV core dimer: inhibitors of HCV core protein dimerization, primary screen, biochemical, TR-FRET, high-throughput | AID 1899, 2009 | TR-FRET GST/Flag-core106 dimerization, 1536-well | inhibition, % at 5 µM | 300,000 compounds, 0.33% hits;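 active = inhibition above the mean of all tested compounds plus 3 SD, set per screening campaign, cut at about 45% in these data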
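Assay system – GST-tagged and Flag-tagged HCV core protein residues 1-106 · Quantity – core106 proteins, GST 13.5 nM and Flag 17 nM · Benchmarks – unlabelled core106 and no-GST-core106 wells · Read-out basis – percent inhibition of core106 dimerization signal · Detection – time-resolved FRET, ex 340 nm, em 617 and 671 nm · Schedule – 4 h at 22.5 °C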
IMP-1 inh-2: IMP-1 metallo-beta-lactamase inhibitors, confirmation, selectivity assay for selective VIM-2 inhibitor project, biochemical, epi-absorbance readout, triplicate; shares compounds with VIM-2 inhibitor; purified IMP-1, nitrocefin hydrolysis, epi-absorbance fluorescence; inhibition, % at 5.6 µM; 1,300 tested, under 10 active; AID 1856, 2009; call rule not given here
VIM-2 FRET inh: VIM-2 inhibitors in FRET format, confirmation, artefact control for selective VIM-2 inhibitor project, biochemical, epi-absorbance artifact exclusion; shares compounds with VIM-2 inhibitor; purified VIM-2, CCF2 FRET substrate hydrolysis; inhibition, % at 5.6 µM; 1,300 compounds, 23% hits; AID 1857, 2009;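 active = inhibition above the mean of all tested compounds plus 3 SD, cut at about 19% in these data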
TEM-1 counter-1: TEM-1 serine beta-lactamase inhibitors, counter-screen for VIM-2 inhibitor project, biochemical, epi-absorbance, HTS; Purified TEM-1, nitrocefin hydrolysis, epi-absorbance fluorescence; inhibition, % at 5.6 µM; shares compounds with VIM-2 inhibitor; 1,300 compounds, 3% hits;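 active = inhibition above that campaign's mean inhibition plus 3 SD, cut at about 0.46% in these data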
Target sequence (P62593 whole entry, looked up): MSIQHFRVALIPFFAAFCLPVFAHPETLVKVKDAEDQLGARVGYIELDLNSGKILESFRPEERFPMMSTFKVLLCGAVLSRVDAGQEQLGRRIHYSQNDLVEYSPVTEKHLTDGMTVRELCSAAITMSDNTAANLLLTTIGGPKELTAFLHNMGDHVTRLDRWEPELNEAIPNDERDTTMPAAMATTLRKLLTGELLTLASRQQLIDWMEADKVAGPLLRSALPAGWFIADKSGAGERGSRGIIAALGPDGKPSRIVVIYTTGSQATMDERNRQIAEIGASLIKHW
VIM-2 inh conf: VIM-2 metallo-beta-lactamase inhibitors, confirmation, biochemical, epi-absorbance, hits shared with IMP-1 screen. 1,300 compounds, 96% hits. inhibition, % at 5.6 µM. AID 2187, 2009. purified VIM-2, nitrocefin hydrolysis. shares compounds with VIM-2 inhibitor;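 active = inhibition of the VIM-2 beta-lactamase enzyme above about 11% from the earlier first-round screen, limit read from the data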
VIM-2 inh confirm: P. aeruginosa VIM-2 enzyme inhibition – biochemical, epi-absorbance, HTS, confirmation; AID 1860, 2009; shares compounds with IMP-1 inh-1; inhibition, % at 5.6 µM; 200 compounds, 73% hits; purified VIM-2 enzyme, nitrocefin absorbance; in the data active = inhibition above about 8%
TEM-1 counter-2: Serine beta-lactamase TEM-1 inhibition, biochemical epi-absorbance counter-screen for IMP-1/VIM-2 inhibitor program | shares compounds with IMP-1 inh-1 | TEM-1 beta-lactamase, nitrocefin absorbance inhibition | inhibition, % at 5.6 µM | 200 compounds, 50% hits | AID 2184, 2009; in the data active = inhibition above about 0.66%
IMP-1 confirm: IMP-1 metallo-beta-lactamase inhibitors, confirmation, biochemical, epi-absorbance, hits shared with VIM-2 screen; 200 compounds, 60% hits; inhibition, % at 5.6 µM; purified IMP-1 enzyme, absorbance substrate hydrolysis; shares compounds with IMP-1 inh-1; in the data active = inhibition above about 4.9%
NadD conf: inhibitors of S. aureus NadD, confirmation, biochemical, colorimetric, single concentration; purified S. aureus NadD, colorimetric enzyme assay; 2,000 compounds, 13% hits; shares compounds with NadD inh; inhibition, % at 20 µM; in the data active = inhibition mostly above about 42%, no sharp cut-off; inactive = mostly below about 42%
A number is an active result; n = inactive; x = not tested or not shown. Shown are actives, neighbours in structure and some others; about 1.9% of the full set was active somewhere.

SMILES	NadD inh	IMP-1 inh-1	VIM-2 inhibitor	HCV core dimer	others
CCCCCCn1c(=O)c(C(=O)Nc2c(C)n(C)n(-c3ccccc3)c2=O)c(O)c2ccccc21	32	n	n	n	NadD conf=n
Cn1cccc1CN1CCN(C(=O)COc2ccccc2)CC1	n	n	n	n
CN1CCN(c2ccc(N)cc2)CC1	n	n	37	n	IMP-1 inh-2=n;VIM-2 FRET inh=n;TEM-1 counter-1=n;VIM-2 inh conf=59
CCCCCn1c(=O)c(C(=O)Nc2ccccc2)c(O)c2ccccc21	n	n	n	n
O=C1NCN(c2ccccc2)C12CCN(C(c1cccc3ccccc13)c1nnnn1Cc1ccccc1)CC2 (centres undefined)	32	x	x	x	NadD conf=n
O=[N+]([O-])c1ccc(N2CCCCCC2)c2nonc12	n	15	13	n	VIM-2 inh confirm=19;TEM-1 counter-2=22;IMP-1 confirm=16
C=CCn1c(O)c(C=NCCCn2ccnc2)c(=O)[nH]c1=O	n	n	23	n	IMP-1 inh-2=n;VIM-2 FRET inh=n;TEM-1 counter-1=n;VIM-2 inh conf=37
Cc1cc2c(C(F)(F)F)cc(=O)oc2c2c1NCCC2	n	n	n	n
Cc1cc(OCC(=O)NC(Cc2ccc(Cl)cc2)C(=O)O)c2c3c(c(=O)oc2c1)CCCC3 (centres undefined)	n	n	33	n	IMP-1 inh-2=n;VIM-2 FRET inh=47;TEM-1 counter-1=0.6;VIM-2 inh conf=37
Cc1ccc2c(c1Cl)NC(C(=O)O)C1CC(Sc3ccccc3[N+](=O)[O-])C(Cl)C21 (centres undefined)	36	n	n	66	NadD conf=n
CC12CN3CC(c4ccccc4)(CN(C1)C31CCCCC1)C2=O	n	n	n	n
O=C1NCN(c2ccccc2)C12CCN(C(c1cccc3ccccc13)c1nnnn1-c1ccc3c(c1)OCCO3)CC2 (centres undefined)	31	x	x	x	NadD conf=n
CN1CCc2cc3c(c4c2C1Cc1ccccc1-4)OCO3 (centres undefined)	n	n	19	n	IMP-1 inh-2=n;VIM-2 FRET inh=n;TEM-1 counter-1=n;VIM-2 inh conf=11
Nc1ccc2ccc3cccc[n+]3c2c1	n	26	25	n	VIM-2 inh confirm=35;TEM-1 counter-2=40;IMP-1 confirm=24
O=c1[nH]c2ccccc2n1C1CCN(C(c2ccccc2OC(F)(F)F)c2nnnn2-c2ccc3c(c2)OCCO3)CC1 (centres undefined)	29	x	x	x	NadD conf=n
Clc1cc(Cl)c(-c2cc(Cl)c(Cl)cc2Cl)cc1Cl	n	x	x	x
Cn1nc(-c2ccc(OCC(=O)N3CCN(Cc4ccccc4)CC3)cc2)c2ccccc2c1=O	n	n	13	n	IMP-1 inh-2=n;VIM-2 FRET inh=n;TEM-1 counter-1=n;VIM-2 inh conf=28
CC(C)OCC(O)CN1CC2C[C@@H](C1)Cn1c2cccc1=O (some centres undefined)	n	n	n	n
Nc1c(C(=O)OCc2ccccc2)c2nc3ccccc3nc2n1Cc1cccs1	30	n	n	n	NadD conf=n
O=[N+]([O-])c1ccc(N2CCCC2)cc1N/N=C1\CN2CCC1CC2	n	n	13	n	IMP-1 inh-2=n;VIM-2 FRET inh=32;TEM-1 counter-1=n;VIM-2 inh conf=25
NC(=S)N/N=C/c1coc2ccccc2c1=O	n	n	n	n
Cc1cc(OCC(=O)NCc2ccncc2)c2c3c(c(=O)oc2c1)CCC3	n	n	72	n	IMP-1 inh-2=n;VIM-2 FRET inh=n;TEM-1 counter-1=n;VIM-2 inh conf=78
COc1cccc(C(c2nnnn2-c2ccc3c(c2)OCCO3)N2CCC(n3c(=O)[nH]c4ccccc43)CC2)c1OC (centres undefined)	n	x	x	x
CCN(CC)S(=O)(=O)c1ccc(C(=O)NC2CN3CCC2CC3)cc1 (centres undefined)	n	n	n	n
C[C@]12CCC(=O)C=C1CC[C@@H]1[C@@H]2C(=O)C[C@]2(C)C(=O)CC[C@@H]12	n	n	n	n
SMILES	NadD inh	IMP-1 inh-1	VIM-2 inhibitor	HCV core dimer	others
CCN1CCN(c2ccc(N)cc2)CC1	n	n	38	n	IMP-1 inh-2=n;VIM-2 FRET inh=n;TEM-1 counter-1=n;VIM-2 inh conf=27
O=C(Nc1cccc2ccccc12)c1nn(C23CC4CC(CC(C4)C2)C3)cc1Br	n	n	n	n
CCOC(=O)C1CCN(C(C)C(=O)c2c[nH]c3ccccc23)CC1 (centres undefined)	n	n	n	n
O=c1cc(C(F)(F)F)c2cc3c4c(c2o1)CCCN4CCC3	n	7.8	8.5	n	VIM-2 inh confirm=35;TEM-1 counter-2=52;IMP-1 confirm=26
O=C1NCN(c2ccccc2)C12CCN(C(c1ccccc1)c1nnnn1-c1ccc3c(c1)OCCO3)CC2 (centres undefined)	n	x	x	x
CN1CCc2cc(O)cc3c2[C@H]1Cc1ccc(O)c(O)c1-3	n	x	x	n
CN(C)CP(=O)(O)CN(C)C=O	n	n	n	n
CCN(CC)C(=O)COc1cc(C)cc2oc(=O)c3c(c12)CCCC3	n	n	n	x
O=[N+]([O-])NC1=NCN(Cc2ccco2)CN1Cc1ccco1	n	n	n	n
COC(=O)C1=C(c2ccccc2)C[C@@H]2CC[C@H]1N2C(=O)NCc1ccc(F)cc1	n	x	x	n
O=[N+]([O-])c1ccc(N2CCNCC2)cc1NC1CC1	x	n	n	n
Cc1ccccc1C1=NCC(=O)N(CC(=O)N2CCCCC2)c2sc(C)c(C)c21	n	n	n	n
O=c1[nH]c2ccccc2n1C1CCN(C(c2ccccc2)c2nnnn2-c2ccc3c(c2)OCCO3)CC1 (centres undefined)	31	x	x	x	NadD conf=n
Nc1c(C(=O)NCCN2CCOCC2)c2nc3ccccc3nc2n1Cc1ccco1	n	n	15	n	IMP-1 inh-2=n;VIM-2 FRET inh=n;TEM-1 counter-1=n;VIM-2 inh conf=29
COC1C(OC(=O)c2ccc(C)[nH]2)C(O)C(Oc2ccc3c(O)c(NC(=O)c4ccc(O)c(CC=C(C)C)c4)c(=O)oc3c2Cl)OC1(C)C (centres undefined)	31	n	n	n	NadD conf=50
